Sampled rows, rich in hits. Any-hit rate of the full collection: about 3.8%.
FN deposit inh = fibronectin deposition inhibition; AH1F fibroblasts, Alexa488-fibronectin deposition fluorescence, overnight; inhibition, % at 12.6 µM; 350,000 compounds, 0.086% hits;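 active = mean inhibition across replicates of 30% or more, regardless of how many single replicates reach that level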
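Assay system: AH1F fibroblast monolayer, labelled fibronectin deposition. Amount: 10000 cells per well. Also added: labelled fibronectin 24 nM. Compound: single-point pinned compound. Incubation: cell attachment 1 h, compound and FN exposure overnight. Detection: fluorescence after three HBSS washes, excitation 485 nm, emission 525 nm. Read-out: inhibition of fibronectin deposition signal.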
ARNT TACC3 PPI = disruptors of human ARNT/TACC3 interaction; AlphaScreen His-ARNT PAS-B/GST-TACC3 binding, luminescence; TACC3 fragment carries E629A point mutation; inhibition, % at 9.99 µM; 390,000 compounds, 0.66% hits; AID 623870;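 active = mean inhibition of replicates at least 50% and at least half of replicates each reaching 50%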
SIRT5 block = sirtuin-5 (human) deacylase inhibition. Q9NXA8. Purified SirT5, succinyl-peptide AMC, trypsin-coupled fluorescence. inhibition, % at 15 µM. 330,000 compounds, 1.1% hits; in the data active = inhibition above about 15%
DENV2 CPE = protects cells from dengue virus 2 cytopathic effect | DENV2-infected cells, cytopathic effect rescue, plate reader | CPE inhibition, % at 9.99 µM | 350,000 compounds, 1.7% hits | AID 651640; in the data active = CPE inhibition above about 20%, passing the limit was not always enough; tested in BHK-21 cells
XiGFP reactiv = X-chromosome reactivation activator; XiGFP mouse fibroblasts, % GFP-positive cells imaging, 3 d; cells co-treated with 5-aza-dC sensitizer; scaled so ellipticine positive control = 100%; activation, % at 7.58 µM; 360,000 compounds, 0.055% hits; AID 743238;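 active = mean normalized replicate activation at least 10% and every replicate at or above 10%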
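assay system = SV40-immortalized XiGFP fibroblast cells, line 68-5-11 | buffer or medium = DMEM plus 5-aza-dC sensitizer | doses = single-point pinned compound dosing | times = 3-day compound exposure, then 15 min fixation at room temperature | benchmarks = positive control ellipticine, 6 µM final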
FGF22 binding = FGF22 (human) thermal shift binding; Q9HCT0; recombinant FGF22 thermal shift, SYPRO orange fluorescence; percent of sucrose octasulfate shift, DMSO zero; activity (Tm shift, normalised), % at 9.99 µM; 340,000 compounds, 1.5% hits; AID 651658;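 active = mean Tm shift, scaled 0 neutral to 100 positive control, at about 1.3% or above, every replicate too, limit read from the data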
Target sequence (Q9HCT0 whole entry, looked up): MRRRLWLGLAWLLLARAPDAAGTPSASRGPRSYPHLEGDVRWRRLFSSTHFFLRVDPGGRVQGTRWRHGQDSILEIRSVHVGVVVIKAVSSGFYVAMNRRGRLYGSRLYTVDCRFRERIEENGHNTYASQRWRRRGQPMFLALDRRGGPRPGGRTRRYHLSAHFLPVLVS
Numbers stand for hits; n = inactive; u = inconclusive; x = not tested or not shown.

SMILES	FN deposit inh	ARNT TACC3 PPI	SIRT5 block	DENV2 CPE	XiGFP reactiv	FGF22 binding
COc1cc(OC)cc(C(=O)NCCOc2ccccc2)c1	x	n	x	x	x	x
C[C@H]1CN([C@@H](C)CO)C(=O)Cc2cc(NC(=O)Nc3ccc4c(c3)OCO4)ccc2O[C@H]1CN(C)S(=O)(=O)c1ccc(Cl)cc1	n	n	n	n	n	n
Cc1noc(C)c1S(=O)(=O)N(C)C[C@H]1Oc2c(cccc2N(C)C)C(=O)N([C@@H](C)CO)C[C@@H]1C	n	x	x	n	n	n
N#C[C@H]1[C@H](c2ccccc2-c2ccccc2F)[C@@H](CO)N1C(=O)Cc1ccccc1	n	x	18	n	n	n
Cc1ccc(Cn2c(=O)sc3ccccc3c2=O)cc1	x	n	x	x	x	x
COc1ccc(S(=O)(=O)N(C)C[C@H]2Oc3ccc(NC(=O)CCCN(C)C)cc3CC(=O)N([C@H](C)CO)C[C@H]2C)cc1	n	x	x	29	n	n
COc1ccccc1NC(=O)N1CC(=O)N2[C@H](CO)[C@@H](c3ccc(C#CC4CC4)cc3)[C@@H]2C1	x	x	n	n	n	x
Cc1sc(NC(=O)Cn2cnnn2)nc1-c1ccc(Cl)cc1	n	n	n	n	n	43.0
O=C(O)CCS(=O)(=O)c1cccc2cccnc12	x	n	x	x	x	x
c1ccc(-c2csc(Nc3ncccn3)n2)cc1	n	n	x	x	n	x
O=C1OC(Cc2ccccc2)(c2ccccc2)c2ccccc21 (centres undefined)	n	x	x	n	n	44
C[C@H]1CN([C@@H](C)CO)C(=O)c2cc(-c3ccncc3)cnc2O[C@@H]1CN(C)C(=O)Cc1cccnc1	n	n	x	n	n	n
COc1ccc2c3c([nH]c2c1)[C@H](CO)N(C(C)=O)CC31CN(C(=O)c2cccc(F)c2)C1	x	x	x	83	n	x
Cc1ccc(NC(=O)C2(c3cccs3)CCOCC2)cc1C	n	n	n	26	n	n
CN1CCN(CC(=O)N/N=C/c2ccc(F)c(F)c2)CC1	n	n	x	x	n	x
N/C(=N\OC(=O)c1cccs1)c1cccc([N+](=O)[O-])c1	n	n	35	n	n	n
CC(C)Oc1ccc(C(=O)NCCCNC(=O)c2ccccn2)cc1	n	n	16.6	n	n	n
CO[C@@H]1CN(C)C(=O)c2ccc(NC(=O)Nc3ccc(Cl)cc3)cc2OC[C@H](C)NC[C@@H]1C	n	x	x	x	n	x
S=c1[nH]nc(COc2ccccc2)n1/N=C/c1ccncc1	n	n	n	n	n	43
COc1ccc(N2CS(=O)CC2=O)cc1 (centres undefined)	n	n	n	u	n	43
O=c1cnnc(N/N=C/c2cccs2)[nH]1	n	62	x	n	n	n
COc1cc2c(cc1OC)-c1cc(NC3CCCCCCC3)nc(=O)n1CC2	x	n	x	x	x	x
C[n+]1ccccc1COc1ccc(C(C)(C)C)cc1	n	n	n	22.7	n	n
O=C(C1CCCCC1)N1CC2(C1)[C@@H](c1ccccc1)[C@@H](CO)N2Cc1cncnc1	n	x	n	n	n	n
COCC(=O)Nc1ccc2c(c1)C(=O)N(C)C[C@H](OC)[C@@H](C)CN(C(=O)COC)[C@@H](C)CO2	n	n	n	n	n	n
C[C@H](CO)N1C[C@H](C)[C@H](CN(C)C(=O)NC2CCCCC2)Oc2c(NS(=O)(=O)c3ccccc3)cccc2C1=O	x	n	n	n	n	n
COc1ccc(-c2cnc3c(c2)C(=O)N([C@H](C)CO)C[C@H](C)[C@@H](CN(C)Cc2ccccc2)O3)cc1	n	n	n	u	n	n

Screening data: PubChem, Broad Institute
